The source of these data is ChEMBL document CHEMBL5329164, “Design, synthesis, and evaluation of BTK-targeting PROTACs with optimized bioavailability in vitro and in vivo” (RSC Med Chem, 2023).

Series [1] concerns the target T1, Protein cereblon/Tyrosine-protein kinase BTK (Homo sapiens) (UniProt Q06187+Q96SW2). The series can be described thus: PROTAC activity at CRBN/ BTK in human Ramos cells assessed as induction of BTK degradation at 250 nM incubated for 24 hrs by immunoblot analysis relative to control. In kind it is cell-based. An outline of the steps: (§1)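 Ramos cells in supplemented RPMI 1640 were plated at 3×10^5 cells/well and treated with compound for 24 h. Lysates in SDS sample buffer were heated at 100 °C for 15 min and run on 10% SDS-PAGE, then transferred to PVDF. Membranes were probed overnight at 4 °C for BTK, GSPT1 and β-actin.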
A general note: In western blotting, separated proteins are transferred to a membrane and probed.

Series [2] concerns the target T1, Protein cereblon/Tyrosine-protein kinase BTK (Homo sapiens). The series is described as follows: PROTAC activity at CRBN/ BTK in human Ramos cells assessed as induction of BTK degradation at 500 nM incubated for 24 hrs by immunoblot analysis relative to control. In kind it is cell-based. The gist of the method: as §1
For series [3] the target is unchanged. The series can be described thus: PROTAC activity at CRBN/ BTK in human Ramos cells assessed as induction of BTK degradation at 30 nM incubated for 24 hrs by immunoblot analysis. In kind it is cell-based. An outline of the steps:
as §1

Series [4] shares this target. The series can be described thus: PROTAC activity at CRBN/ BTK in human Ramos cells assessed as induction of BTK degradation at 100 nM incubated for 24 hrs by immunoblot analysis relative to control. In kind it is cell-based. The gist of the method:
as §1

Series [5] shares this target. The series is described as follows: PROTAC activity at CRBN/ BTK in human DOHH-2 cells assessed as induction of BTK degradation at 1.2 to 300 nM incubated for 24 hrs by immunoblot analysis. In kind it is cell-based. The conditions noted are these: dose 1.2-300 nM. The gist of the method:
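DOHH2 cells were grown in RPMI 1640 with 10% FBS, 1% penicillin-streptomycin, 1% nonessential amino acids and 50 µM 2-mercaptoethanol at 37 °C under 5% CO₂. Cells were treated with compound at various concentrations, lysed in SDS buffer and separated on 10% SDS-PAGE. Blots were transferred to PVDF and probed for BTK, with β-actin as loading control.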

Series [6] in a line: Solubility in DMSO:Cremophor EL:1xPBS mixture at 10 mg/ml. In kind it is physicochemical.
A short description of series [7]: Solubility in DMSO:Cremophor EL:1xPBS mixture at 10 mg/ml incubated for 7 days. In kind it is physicochemical. The following applies: 168 h, time 7 day.
Series [8] in a line: Apparent permeability across apical to basal side in MDCK-II cells at 10 uM measured for 120 mins by LC-MS/MS analysis. In kind it is ADME, cell-based, Canis lupus familiaris. The conditions noted are these: dog. An outline of the steps: (§2)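 MDCK monolayers were grown on Transwell inserts (5 x 10^4 cells/cm²) and used at day 5. Compound at 10 μM in HBSS with 10 mM Hepes, pH 7.40, was dosed apically or basolaterally and incubated at 37±1 °C. Lucifer yellow passage below 1% confirmed monolayer integrity.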

The nature of series [9]: Apparent permeability across basal to apical side in MDCK-II cells at 10 uM measured for 120 mins by LC-MS/MS analysis. In kind it is ADME, cell-based, Canis lupus familiaris. The following applies: dog. The gist of the method: as §2
The nature of series [10]: Apparent permeability across apical to basal side in MDCK-II cells assessed as compound recovery at 10 uM measured for 120 mins by LC-MS/MS analysis. In kind it is ADME, cell-based, Canis lupus familiaris. The conditions noted are these: dog, read-out: Drug recovery. An outline of the steps:
(§3)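 MDCK monolayers were grown on Transwell inserts (5 x 10^4 cells/cm²) and used at day 5. Compound at 10 μM in HBSS with 10 mM Hepes, pH 7.40, was dosed apically or basolaterally and incubated at 37±1 °C. Receiver and donor samples were taken at 120 min and quantified by LC-MS/MS against an internal standard. Lucifer yellow passage below 1% confirmed monolayer integrity.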

Series [11] is described as follows: Apparent permeability across basal to apical side in MDCK-II cells assessed as compound recovery at 10 uM measured for 120 mins by LC-MS/MS analysis. In kind it is ADME, cell-based, Canis lupus familiaris. The conditions noted are these: dog, read-out: Drug recovery. The gist of the method: as §3
Series [12] is described as follows: Stability in mouse liver microsomes assessed as half life at 1 uM preincubated for 10 mins followed by reaction initiation measured upto 60 mins in presence of NADPH. In kind it is ADME, Microsome. The following applies: time < 70 min. The gist of the method:
(§4)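 Compound at 1 μM final was incubated with 0.5 mg/mL mouse, rat, dog, monkey or human liver microsomes in 100 mM PBS, pH 7.4, with 1 mM NADPH at 37 °C after a 10 min preincubation. Reactions were stopped at 0, 5, 15, 30 and 60 min with ice-cold acetonitrile containing tolbutamide. Supernatants were taken for bioanalysis.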
For orientation: Microsomes from liver hold many membrane-bound enzymes, among them those of drug oxidation.

Series [13] in a line: Stability in mouse liver microsomes assessed as intrinsic clearance measured per mg protein at 1 uM preincubated for 10 mins followed by reaction initiation measured upto 60 mins in presence of NADPH. In kind it is ADME, Microsome. The conditions noted are these: time < 70 min, read-out: CLH. The gist of the method:
as §4

Series [14] in a line: Stability in rat liver microsomes assessed as half life at 1 uM preincubated for 10 mins followed by reaction initiation measured upto 60 mins in presence of NADPH. In kind it is ADME, Microsome. The conditions noted are these: time < 70 min. The gist of the method:
as §4

Series [15] in a line: Stability in rat liver microsomes assessed as intrinsic clearance measured per mg protein at 1 uM preincubated for 10 mins followed by reaction initiation measured upto 60 mins in presence of NADPH. In kind it is ADME, Microsome. The conditions noted are these: time < 70 min, read-out: CLH. The gist of the method:
as §4

Series [16] can be described thus: Stability in dog liver microsomes assessed as half life at 1 uM preincubated for 10 mins followed by reaction initiation measured upto 60 mins in presence of NADPH. In kind it is ADME, Canis lupus familiaris, Microsome. The conditions noted are these: time < 70 min. An outline of the steps:
as §4

Series [17] can be described thus: Stability in dog liver microsomes assessed as intrinsic clearance measured per mg protein at 1 uM preincubated for 10 mins followed by reaction initiation measured upto 60 mins in presence of NADPH. In kind it is ADME, Canis lupus familiaris, Microsome. The conditions noted are these: time < 70 min, read-out: CLH. An outline of the steps:
as §4

The nature of series [18]: Stability in monkey liver microsomes assessed as half life at 1 uM preincubated for 10 mins followed by reaction initiation measured upto 60 mins in presence of NADPH. In kind it is ADME, Macaca mulatta, Microsome. The following applies: rhesus monkey, time < 70 min. The gist of the method: as §4
A short description of series [19]: Stability in monkey liver microsomes assessed as intrinsic clearance measured per mg protein at 1 uM preincubated for 10 mins followed by reaction initiation measured upto 60 mins in presence of NADPH. In kind it is ADME, Macaca mulatta, Microsome. The conditions noted are these: rhesus monkey, time < 70 min, read-out: CLH. The gist of the method: as §4
The nature of series [20]: Stability in human liver microsomes assessed as half life at 1 uM preincubated for 10 mins followed by reaction initiation measured upto 60 mins in presence of NADPH. In kind it is ADME, Microsome. The following applies: time < 70 min. An outline of the steps: as §4
A short description of series [21]: Stability in human liver microsomes assessed as intrinsic clearance measured per mg protein at 1 uM preincubated for 10 mins followed by reaction initiation measured upto 60 mins in presence of NADPH. The following applies: time < 70 min, read-out: CLH. In kind it is ADME, Microsome. The gist of the method:
as §4

A short description of series [22]: Half life in BALB/c mouse at 2 mg/kg, iv measured for 24 hrs by LCMS analysis. The following applies: in vivo. In kind it is ADME, organism-based. The gist of the method: (§5)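 Male Balb/c mice, 9 per group, dosed intravenously at 2 mg/kg. Blood was drawn into EDTA-K2 tubes at 0.083, 0.25, 0.5, 1, 2, 4, 6, 8 and 24 h. Plasma was separated by centrifugation at 2000 g for 10 min and precipitated with acetonitrile containing tolbutamide internal standard. Analysis was by LC-MS on a polar C18 column with a water/acetonitrile 0.1% formic acid gradient.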

A short description of series [23]: Clearance in BALB/c mouse at 2 mg/kg, iv measured for 24 hrs by LCMS analysis. The conditions noted are these: in vivo. In kind it is ADME, organism-based. The gist of the method:
as §5

Series [24] is described as follows: AUClast in BALB/c mouse at 2 mg/kg, iv measured for 24 hrs by LCMS analysis. In kind it is ADME, organism-based. The following applies: in vivo. The arrangement: time 24 hrs, dose 2 mg/kg, route iv. An outline of the steps: as §5
Series [25] can be described thus: Apparent volume of distribution in BALB/c mouse at 2 mg/kg, iv measured for 24 hrs by LCMS analysis. The conditions noted are these: in vivo, read-out: Vz. In kind it is ADME, organism-based. An outline of the steps:
as §5

Series [26] in a line: Half life in BALB/c mouse at 5 mg/kg, po measured for 24 hrs by LCMS analysis. In kind it is ADME, organism-based. The following applies: in vivo. An outline of the steps:
(§6)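 Male Balb/c mice, 9 per group, dosed intragastrically at 5 mg/kg; the same compounds were also given iv at 2 mg/kg. Blood was drawn into EDTA-K2 tubes at 0.25, 0.5, 1, 2, 4, 6, 8 and 24 h. Plasma proteins were precipitated with acetonitrile containing tolbutamide. Quantification was by LC-MS on a C18 column with a formic acid water/acetonitrile gradient.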

A short description of series [27]: AUClast in BALB/c mouse at 5 mg/kg, po measured for 24 hrs by LCMS analysis. In kind it is ADME, organism-based. More on the design: dose 5 mg/kg, time 24 hrs, route po. The following applies: in vivo. An outline of the steps:
as §6

Series [28] can be described thus: Cmax in BALB/c mouse at 5 mg/kg, po measured for 24 hrs by LCMS analysis. In kind it is ADME, organism-based. The arrangement: dose 5 mg/kg, time 24 hrs, route po. The following applies: in vivo. An outline of the steps: as §6
A short description of series [29]: Tmax in BALB/c mouse at 5 mg/kg, po measured for 24 hrs by LCMS analysis. In kind it is ADME, organism-based. The following applies: in vivo. An outline of the steps: as §6
The nature of series [30]: Oral bioavailability in BALB/c mouse at 5 mg/kg measured for 24 hrs by LCMS analysis. In kind it is ADME, organism-based. The conditions noted are these: in vivo. The gist of the method:
as §6

Active and inactive are the calls of the source. The rule behind the calls is not given here.

T1 sequence (Q06187 2-659 limits assumed): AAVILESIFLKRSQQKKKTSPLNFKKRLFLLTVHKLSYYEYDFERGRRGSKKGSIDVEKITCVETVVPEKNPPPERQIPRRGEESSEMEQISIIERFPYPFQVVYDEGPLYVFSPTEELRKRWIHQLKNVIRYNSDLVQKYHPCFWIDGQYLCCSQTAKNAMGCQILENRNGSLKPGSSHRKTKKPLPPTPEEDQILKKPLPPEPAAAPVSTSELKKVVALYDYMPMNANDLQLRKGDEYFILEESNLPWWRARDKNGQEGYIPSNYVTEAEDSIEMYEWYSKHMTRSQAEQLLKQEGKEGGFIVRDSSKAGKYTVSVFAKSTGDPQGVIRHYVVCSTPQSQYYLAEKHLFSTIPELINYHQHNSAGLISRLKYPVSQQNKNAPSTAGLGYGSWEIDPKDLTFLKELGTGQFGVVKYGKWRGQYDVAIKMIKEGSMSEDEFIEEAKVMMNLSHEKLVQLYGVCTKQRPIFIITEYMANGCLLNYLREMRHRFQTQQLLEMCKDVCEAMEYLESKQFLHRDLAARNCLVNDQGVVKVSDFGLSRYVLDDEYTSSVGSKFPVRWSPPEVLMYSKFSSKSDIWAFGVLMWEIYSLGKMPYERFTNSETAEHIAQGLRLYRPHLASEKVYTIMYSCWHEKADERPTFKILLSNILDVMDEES
T1 sequence (Q96SW2 whole entry partner): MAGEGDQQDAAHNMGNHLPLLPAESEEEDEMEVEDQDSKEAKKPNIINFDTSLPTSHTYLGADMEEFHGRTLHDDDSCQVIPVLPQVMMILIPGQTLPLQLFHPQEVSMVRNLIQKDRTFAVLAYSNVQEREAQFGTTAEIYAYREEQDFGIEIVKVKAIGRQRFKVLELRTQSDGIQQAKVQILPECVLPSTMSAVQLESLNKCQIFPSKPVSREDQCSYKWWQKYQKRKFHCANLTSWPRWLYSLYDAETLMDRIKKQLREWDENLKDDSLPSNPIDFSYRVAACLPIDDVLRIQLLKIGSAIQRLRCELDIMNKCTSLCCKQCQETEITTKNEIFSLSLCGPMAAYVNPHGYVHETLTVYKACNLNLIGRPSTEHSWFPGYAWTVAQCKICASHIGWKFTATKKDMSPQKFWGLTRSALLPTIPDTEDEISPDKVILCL

As to `Nc1ncnc2c1c(-c1ccc(Oc3ccccc3)cc1)nn2[C@@H]1CCCN(C(=O)c2ccc(-c3ccc(Nc4ccc5c(c4)C(=O)N(C4CCC(=O)NC4=O)C5=O)cc3)cc2)C1` (stereo not given in full), the Activity in [1] amounted to 38.4%; in [2], 38.8%.

In general, Papp A→B refers to the apparent permeability from the apical to the basolateral side of a cell layer. As usually defined, the Papp B→A is how fast a substance crosses the layer from the basolateral side. The term half-life denotes how long it takes for the measured level to halve. As usually defined, the clearance is a measure of how efficiently the substance is removed, as volume per time. By AUC(0-t) is commonly meant exposure summed from dosing to a finite time, without extrapolation to infinity. As a reminder, the Cmax is the peak of the concentration-time curve. As a reminder, the Tmax is the time from dosing to the highest level. As a reminder, the bioavailability is dose-corrected exposure relative to a reference, in per cent. With `Nc1ncnc2c1c(-c1ccc(Oc3ccccc3)cc1)nn2[C@@H]1CCCN(C(=O)c2ccc(CNc3ccc4c(c3)C(=O)N(C3CCC(=O)NC3=O)C4=O)cc2)C1` (stereo not given in full), the values for the Activity in series [3] and in [4] were 20.7% and 18.3%, respectively. For the same compound, the result in series [5] was Active. The solubility entry in series [6] and in [7] was “Soluble” in each case. In addition, the Papp A→B at 2 h, 10 µM in series [8] amounted to 0.016 ×10⁻⁶ cm/s. Further, in series [9], the Papp B→A at 2 h, 10 µM worked out at 0.01 ×10⁻⁶ cm/s. Moreover, the recovery at 2 h, 10 µM was 111% in [10] and 116% in [11]. For the same compound, the half-life at 1 µM in [12] was determined as 136 min; in series [14] it was 181 min; in [16] it was 254 min; in series [18], 307 min; in series [20] it was 141 min. Moreover, the microsomal CLint at 1 µM in [13] stood at 10.2 µL/min/mg; in [15] it was 7.66 µL/min/mg; in series [17], 5.45 µL/min/mg; in series [19] it was 4.52 µL/min/mg; in series [21], 9.83 µL/min/mg. Besides, the half-life is 58.8 min in series [22] and 31.2 min in [26]. Also, in [23], the clearance is 11.8 mL/min/kg. For the same compound, the AUC(0-t) at 24 h was 2810 ng·h/mL in series [24] and 336 ng·h/mL in [27]. The Vd in series [25] came to 0.998 L/kg. In addition, in [28], the highest level (Cmax) was 252 ng/mL. Besides, in series [29], the Tmax is 30 min. The compound also showed a bioavailability in series [30] of 4.78%.
